Among the data in ChEMBL document CHEMBL1770099, “Aromatic ring functionalization of benzolactam derivatives: new potent dopamine D3 receptor ligands” (Bioorg Med Chem Lett, 2011) are Ratio Ki, Ki and EC50 values, retold here.

The nature of experiment [1]: Selectivity ratio of Ki for dopamine D2 long receptor to Ki for dopamine D3 receptor.
The target in experiment [2] is T1, D(2) dopamine receptor (Homo sapiens, UniProt P14416). Put plainly: Displacement of [3H]Spiperone from human dopamine D2 short receptor expressed in CHO cells. The experiment is classed as cell-based. The procedure, abridged: (§1)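 Competition for [3H]spiperone binding to cloned human receptor (D2long, D2short or D4.4) stably expressed in CHO cells; Ki values are means of two to four individual competition experiments, each run in triplicate.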

For experiment [3], the target named is T1, D(2) dopamine receptor. Nature of the experiment: Displacement of [3H]Spiperone from human dopamine D2 long receptor expressed in CHO cells. It counts as cell-based. The method in brief: as §1
For orientation: Loss of bound radioactivity is the signal in a displacement assay; it reports binding, not function.

Experiment [4] has as its target 5-hydroxytryptamine receptor 2A (Sus scrofa, UniProt P50129). Put plainly: Displacement of [3H]Ketanserin from pig 5-HT2 receptor.
Experiment [5] can be described thus: Displacement of [3H]Prazosin from pig adrenergic alpha1 receptor. The arrangement: species or system Sus scrofa.
The target in experiment [6] is D(1A) dopamine receptor (Sus scrofa, UniProt P50130). Nature of the experiment: Displacement of [3H]SCH-23390 from dopamine D1 receptor in pig striatal membranes. It counts as cell membranes, Striatum, Membrane. The method in brief:
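Competition binding with D1-selective radioligand [3H]SCH23390 on porcine striatal membranes; Ki values are means of two to four individual competition experiments, each run in triplicate.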

Experiment [7] concerns the target T2, D(3) dopamine receptor (Homo sapiens, UniProt P35462). Nature of the experiment: Displacement of [3H]Spiperone from human dopamine D3 receptor expressed in CHO cells. It counts as cell-based.
Experiment [8] has as its target T3, D(4) dopamine receptor (Homo sapiens, UniProt P21917).
T3 sequence (P21917 whole entry): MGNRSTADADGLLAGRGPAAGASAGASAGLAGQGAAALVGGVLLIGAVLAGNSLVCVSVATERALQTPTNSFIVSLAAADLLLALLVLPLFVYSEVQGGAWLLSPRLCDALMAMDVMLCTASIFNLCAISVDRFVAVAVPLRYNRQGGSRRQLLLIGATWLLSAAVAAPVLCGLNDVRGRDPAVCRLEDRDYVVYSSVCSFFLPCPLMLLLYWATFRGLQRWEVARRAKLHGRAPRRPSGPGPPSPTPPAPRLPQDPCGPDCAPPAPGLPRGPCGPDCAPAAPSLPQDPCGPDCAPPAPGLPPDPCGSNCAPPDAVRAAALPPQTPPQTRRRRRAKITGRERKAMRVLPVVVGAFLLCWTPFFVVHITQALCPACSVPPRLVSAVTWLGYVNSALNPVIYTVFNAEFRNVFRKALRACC
Put plainly: Displacement of [3H]Spiperone from human dopamine D4.4 receptor expressed in CHO cells. It counts as cell-based. The method in brief:
as §1

Experiment [9] is described as follows: Displacement of [3H]WAY-100635 from pig 5-HT1A receptor. The arrangement: species or system Sus scrofa.
The target in experiment [10] is T2, D(3) dopamine receptor. Put plainly: Agonist activity at human dopamine D3 receptor expressed in dhfr-deficient CHO cells assessed as [3H]thymidine incorporation. The experiment is classed as functional, cell-based. In general terms: Uptake of a labelled nucleoside into DNA is a usual measure of proliferation.
The target in experiment [11] is T2, D(3) dopamine receptor. Put plainly: Binding affinity to dopamine D3 receptor.

The structures appear in SMILES notation. pEC50, pKi: −log10 of the molar value.

5-hydroxytryptamine receptor 2A, sequence (P50129 whole entry): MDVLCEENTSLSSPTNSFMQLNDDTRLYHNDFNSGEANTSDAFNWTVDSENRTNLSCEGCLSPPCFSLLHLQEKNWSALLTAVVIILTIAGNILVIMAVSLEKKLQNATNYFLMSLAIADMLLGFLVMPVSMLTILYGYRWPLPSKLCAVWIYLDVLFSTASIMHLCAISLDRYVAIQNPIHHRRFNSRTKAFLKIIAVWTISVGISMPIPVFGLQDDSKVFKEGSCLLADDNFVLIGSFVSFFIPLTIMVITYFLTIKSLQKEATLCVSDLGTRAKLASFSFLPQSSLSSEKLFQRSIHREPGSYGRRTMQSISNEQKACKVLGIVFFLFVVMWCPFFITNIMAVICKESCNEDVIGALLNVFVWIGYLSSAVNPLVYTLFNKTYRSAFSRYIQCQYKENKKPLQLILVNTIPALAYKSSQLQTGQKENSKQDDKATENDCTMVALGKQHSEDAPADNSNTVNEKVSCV
D(1A) dopamine receptor, sequence (P50130 whole entry): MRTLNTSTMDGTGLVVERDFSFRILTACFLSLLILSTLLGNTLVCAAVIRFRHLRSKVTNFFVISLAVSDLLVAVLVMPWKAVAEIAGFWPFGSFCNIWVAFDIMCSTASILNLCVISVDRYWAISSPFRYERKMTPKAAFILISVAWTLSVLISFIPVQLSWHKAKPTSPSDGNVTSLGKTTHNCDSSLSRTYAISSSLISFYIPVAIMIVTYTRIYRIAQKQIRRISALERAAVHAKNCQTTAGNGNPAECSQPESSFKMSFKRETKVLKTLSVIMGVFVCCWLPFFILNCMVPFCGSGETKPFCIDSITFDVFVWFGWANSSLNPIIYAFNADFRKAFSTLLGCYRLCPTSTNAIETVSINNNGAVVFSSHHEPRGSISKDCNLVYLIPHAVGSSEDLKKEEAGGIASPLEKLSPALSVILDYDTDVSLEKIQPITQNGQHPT
T1 sequence (P14416 whole entry): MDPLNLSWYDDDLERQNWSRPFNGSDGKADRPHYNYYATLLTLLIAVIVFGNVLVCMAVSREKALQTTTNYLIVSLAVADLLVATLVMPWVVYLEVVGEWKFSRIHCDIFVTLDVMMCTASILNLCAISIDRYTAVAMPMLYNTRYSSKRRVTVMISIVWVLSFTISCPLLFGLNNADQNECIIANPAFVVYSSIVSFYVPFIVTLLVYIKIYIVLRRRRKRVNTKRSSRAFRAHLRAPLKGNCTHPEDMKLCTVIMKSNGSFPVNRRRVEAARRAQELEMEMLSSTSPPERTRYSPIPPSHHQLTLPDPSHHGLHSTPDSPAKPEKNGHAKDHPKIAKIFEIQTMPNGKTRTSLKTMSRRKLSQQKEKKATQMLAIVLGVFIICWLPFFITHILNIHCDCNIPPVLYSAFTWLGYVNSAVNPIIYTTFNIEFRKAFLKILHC
T2 sequence (P35462 whole entry): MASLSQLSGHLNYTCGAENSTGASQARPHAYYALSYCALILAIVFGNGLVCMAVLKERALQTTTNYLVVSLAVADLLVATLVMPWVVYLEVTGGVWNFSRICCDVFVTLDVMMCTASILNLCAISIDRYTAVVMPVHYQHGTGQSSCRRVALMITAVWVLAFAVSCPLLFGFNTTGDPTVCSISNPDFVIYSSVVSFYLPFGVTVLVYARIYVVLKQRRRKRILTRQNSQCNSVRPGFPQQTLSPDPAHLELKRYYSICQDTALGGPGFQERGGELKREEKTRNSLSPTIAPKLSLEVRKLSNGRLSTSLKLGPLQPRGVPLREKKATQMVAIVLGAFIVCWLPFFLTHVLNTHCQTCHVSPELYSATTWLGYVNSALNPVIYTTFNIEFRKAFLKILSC

`COc1ccccc1N1CCN(CCCCNC(=O)c2ccc(-c3ccc(C(C)=O)cc3)cc2)CC1`: the Ratio Ki in experiment [1] amounted to 130.
What is called pKi is −log10 of the Ki, conventionally taken in molar units. Higher therefore signals a low Ki. Turning to `COc1ccccc1N1CCN(CCCCN2CCCc3cc(-c4cccs4)ccc3C2=O)CC1`, the pKi in experiment [2] was 8.68; in experiment [3], 8.29; in [4], 6.28; in experiment [5], 8.01; in experiment [6] it was 6.04; in experiment [7], 9.54. In addition, the pKi in [8] is 8.54; in experiment [9], 7.17.
As for `COc1ccccc1N1CCN(CCCCN2CCc3cc(-c4ccncc4)ccc3C2=O)CC1`, the pKi in experiment [4] is 6.80; in experiment [5], 8.66; in experiment [6] it was 6.42; in experiment [7], 9.92; in experiment [8], 8.47; in experiment [9] it was 7.89.
With `COc1ccccc1N1CCN(CCCCN2CCc3cc(F)ccc3C2=O)CC1`, the negative-log Ki (pKi) is 8.04 in [2]; 7.59 in [3]; 6.08 in experiment [4]; 8.51 in [5]; 5.64 in experiment [6]; 8.80 in experiment [7]. Moreover, the values for the pKi in experiment [8] and in experiment [9] were 8.55 and 8.77, respectively.
The term pEC50 denotes the negative decadic logarithm of the EC50, by convention in mol/L. `COc1ccccc1N1CCN(CCCCN2CCc3cc(-c4ccco4)ccc3C2=O)CC1`: the pKi in [2] is 8.32; in experiment [3], 7.80; in [4] it was 6.48; in experiment [5] it was 8.80; in experiment [6], 6.24; in experiment [7], 9.68. In addition, the pKi in [8] is 8.48; in experiment [9] it was 7.72. Besides, in [10], the negative logarithm of the EC50 (pEC50) was 8.64.
For `COc1ccc2c(c1)CCCN(CCCCN1CCN(c3ccccc3OC)CC1)C2=O`, the pKi in experiment [2] is 9.03; in experiment [3], 8.49; in experiment [4] it was 6.09; in experiment [5] it was 8.43; in experiment [6] it was 5.68; in [7], 9.57. The figures for the pKi in [8] and in experiment [9] were 8.52 and 8.60, respectively.
Regarding `C#Cc1ccc2c(c1)CCN(CCCCN1CCN(c3ccccc3OC)CC1)C2=O`, the pKi in [2] was 8.06; in experiment [3], 7.62; in experiment [4], 6.04; in [5] it was 8.62; in [6] it was 5.72; in experiment [7], 9.30. Moreover, the pKi in experiment [8] was 8.39; in [9], 7.85.
On to `COc1ccccc1N1CCN(CCCCN2CCc3ccccc3C2=O)CC1`, for which the pKi in experiment [2] is 8.15; in [3], 7.68; in experiment [4], 6.00; in experiment [5], 8.64; in experiment [6] it was 5.60; in experiment [8], 8.72. The negative logarithm of the Ki (pKi) in [9] is 8.62.
Regarding `COc1ccccc1N1CCN(CCCCN2CCc3cc(C#N)ccc3C2=O)CC1`, the pKi in experiment [2] was 7.66; in experiment [3] it was 7.42; in experiment [4], 6.37; in experiment [5], 8.42; in [6], 5.49; in experiment [7], 8.89. Also, the pKi is 8.21 in experiment [8] and 8.42 in experiment [9].
As for `CC(=O)Nc1ccc(CCN2C[C@@H]3COc4ccc(C#N)cc4[C@H]3C2)cc1`, in experiment [1], the Ratio Ki is 37. Moreover, the pKi in [11] was 8.70.
Take `COc1ccccc1N1CCN(CCCCN2CCc3cc(-c4cccs4)ccc3C2=O)CC1`: the pKi is 8.16 in [2]; 7.96 in experiment [3]; 6.72 in [4]; 8.43 in experiment [5]; 6.32 in [6]; 9.92 in experiment [7]. The pKi is 8.64 in [8] and 8.21 in [9]. The pEC50 in experiment [10] was 8.55.
`COc1ccccc1N1CCN(CCCCN2CCc3cc(-c4ccccc4)ccc3C2=O)CC1`: the pKi in [2] was 7.82; in experiment [3] it was 7.42; in [4], 6.48; in experiment [5], 8.27; in experiment [6], 6.19; in [7] it was 9.60. The pKi in [8] was 8.47; in experiment [9] it was 7.42. Also, the pEC50 in experiment [10] was 8.48.
For `COc1ccccc1N1CCN(CCCCN2CCc3c(cccc3-c3ccccc3)C2=O)CC1`, the pKi in experiment [2] was 7.20; in experiment [3], 7.28; in experiment [4] it was 6.64; in experiment [5], 8.89; in [6], 6.66; in experiment [7], 7.92. In addition, the results for the pKi in [8] and in experiment [9] were 8.01 and 7.33, respectively.
For the compound `Cc1nc(-c2ccc(C(=O)N[C@H]3CC[C@H](CCN4CCc5ccc(S(C)(=O)=O)cc5CC4)CC3)cc2)no1`, the Ratio Ki in experiment [1] came out at 100. In [11], this compound showed a negative logarithm of the Ki (pKi) of 8.40.
In the case of `COc1ccccc1N1CCN(CCCCN2CCCc3ccccc3C2=O)CC1`, the pKi was 8.82 in [2]; 8.41 in experiment [3]; 5.96 in experiment [4]; 8.24 in experiment [5]; 5.54 in [6]; 9.57 in experiment [7]. Further, the negative-log Ki (pKi) in experiment [8] was 8.89; in experiment [9], 8.77. For the same compound, the pEC50 in experiment [10] was 9.48.
